Results gathered from unrelated publications.
Each line is one published result; the experiments were not run side by side.
Adora1: Adenosine receptor A1 (Adora1, Rattus norvegicus, UniProt P25099)
MAOB: Amine oxidase [flavin-containing] B (MAOB, Homo sapiens, UniProt P27338)
CA9: Carbonic anhydrase 9 (CA9, Homo sapiens, UniProt Q16790)
CHRM4: Muscarinic acetylcholine receptor M4 (CHRM4, Homo sapiens, UniProt P08173)

SMILES | target | assay | system | setting | inhibition
CCN1CCCn2c1nc1c2c(=O)n(C)c(=O)n1C | Adora1 | ligand displacement, radioligand | – | 25 µM, cell membranes | 42%
CCN(CC)CCNC(=O)C1CCN(c2ccc3nnc(-c4cccc(C)c4)n3n2)CC1 | KCNU1 (Homo sapiens, UniProt A8MYU2) | ion current, inhibitor, patch clamp | HEK293 | 10 µM | 62%
COc1cc(-c2cc(-c3ccc(N4CCNCC4)cc3)cnc2C)cc(OC)c1OC | Dual specificity tyrosine-phosphorylation-regulated kinase 4 (DYRK4, Homo sapiens, UniProt Q9NR20) | enzyme activity, inhibitor | – | 1 µM | 1%
COc1cc(NC(C)=O)c(Cl)cc1C(=O)Nc1nccs1 | Histamine H1 receptor (HRH1, Homo sapiens, UniProt P35367) | cell-free assay | – | 10 µM | -2%
O=C(Nc1ccccc1Cl)c1ccc([N+](=O)[O-])cc1Cl | MAOB | enzyme activity, inhibitor | – | 1 µM, 20 min | 6%
Cc1ccc(-n2nc(C(C)(C)C)cc2NC(=O)Nc2ccc(OCCN3CCOCC3)c3ccccc23)cc1 | Tyrosine-protein phosphatase non-receptor type 2 (PTPN2, Homo sapiens, UniProt P17706) | enzyme activity, inhibitor | – | 10 µM | 17%
N#CC1CSc2[nH]c(=O)sc2C1c1cn(-c2ccccc2)nc1-c1ccc(Br)cc1 (stereo not shown) | CA9 | enzyme activity, inhibitor | – | 0.1 µM | 60.1%
CN(C)C1CCN(CC#Cc2nn(C3CCCC3)c3nc(NCc4ccccc4)ncc23)C1 (stereo not shown) | Serine/threonine-protein kinase N1 (PKN1, Homo sapiens, UniProt Q16512) | enzyme activity, inhibitor, FRET | – | 10 µM | 4%
CCN(CC)c1ccc(C2Nc3ccc(C(=O)c4ccccc4)cc3NC3=C2C(=O)CC(C)(C)C3)cc1 (stereo not shown) | CHRM4 | ligand displacement, radioligand | – | 10 µM | -1%
CN1CCCn2c1nc1c2c(=O)n(C)c(=O)n1C | Adora1 | ligand displacement, radioligand | – | 25 µM, cell membranes | 28%
N#Cc1cc(Cn2c(N3CCCC3)nc3ccccc32)ccc1F | CHRM4 | ligand displacement | – | 10 µM | -6.19%
CCOC(=O)C1CSc2[nH]c(=O)sc2C1c1cn(-c2ccccc2)nc1-c1ccc(OC)cc1 (stereo not shown) | CA9 | enzyme activity, inhibitor | – | 0.1 µM | 53.6%
O=C(c1ccc(F)cc1)N(Cc1ccccc1)C1CCCCC1 | Endothelin receptor type B (EDNRB, Homo sapiens, UniProt P24530) | cell-free assay | – | 10 µM | 3%
Cc1ccc(NC(=O)c2cc(Cl)ccc2O)cc1[N+](=O)[O-] | MAOB | enzyme activity, inhibitor | – | 1 µM, 20 min | 85%
CCOC(=O)C1CSc2[nH]c(=O)sc2C1c1cn(-c2ccccc2)nc1-c1ccc(Br)cc1 (stereo not shown) | CA9 | enzyme activity, inhibitor | – | 100 µM | 91.6%
Oc1cccc(Nc2nc(-c3ccc(F)cc3F)cs2)c1 | CHRM4 | cell-free assay | – | 10 µM | -2.9%

SMILES | target | assay | system | setting | inhibition
CCCCCC(C)N1CCCn2c1nc1c2c(=O)n(C)c(=O)n1C (stereo not shown) | Adora1 | ligand displacement, radioligand | – | 25 µM, cell membranes | 30%
O=C(Nc1ccccc1)c1ccc(Cl)cc1 | MAOB | enzyme activity, inhibitor | – | 1 µM, 20 min | 24%
CCOC(=O)C1CSc2[nH]c(=O)sc2C1c1cn(-c2ccccc2)nc1-c1ccc(Cl)cc1 (stereo not shown) | CA9 | enzyme activity, inhibitor | – | 10 µM | 86.3%
COc1cc([N+](=O)[O-])ccc1NC(=O)c1ccccc1 | MAOB | enzyme activity, inhibitor | – | 1 µM, 20 min | 14%
CCOC(=O)C1CSc2[nH]c(=O)sc2C1c1cn(-c2ccccc2)nc1-c1ccccc1 (stereo not shown) | CA9 | enzyme activity, inhibitor | – | 10 µM | 75.5%
O=C(c1ccc(Cl)cc1)N(Cc1ccccc1)C1CCCCC1 | Beta-1 adrenergic receptor (ADRB1, Homo sapiens, UniProt P08588) | cell-free assay | – | 10 µM | -27.9%
O=C(Nc1ccc([N+](=O)[O-])cc1Cl)c1cc2ccccc2s1 | MAOB | enzyme activity, inhibitor | – | 1 µM, 20 min | 40%
Cc1ccc(C(=O)Nc2ccc(S(=O)(=O)O)c3cc(S(=O)(=O)O)cc(S(=O)(=O)O)c23)cc1NC(=O)c1cccc(NC(=O)Nc2cccc(C(=O)Nc3cc(C(=O)Nc4ccc(S(=O)(=O)O)c5cc(S(=O)(=O)O)cc(S(=O)(=O)O)c45)ccc3C)c2)c1 | NAD-dependent protein deacylase sirtuin-5, mitochondrial (SIRT5, Homo sapiens, UniProt Q9NXA8) | enzyme activity, inhibitor | – | 100 µM | 85%
CCOC(=O)C1CSc2[nH]c(=O)sc2C1c1cn(-c2ccccc2)nc1-c1ccc(C)cc1 (stereo not shown) | CA9 | enzyme activity, inhibitor | – | 0.1 µM | 35.5%
O=C(Nc1ccc([N+](=O)[O-])cc1)c1ccc([N+](=O)[O-])cc1Cl | MAOB | enzyme activity, inhibitor | – | 1 µM, 20 min | 68%
O=C1NC(=S)C(=Cc2cn(-c3ccccc3)nc2-c2ccc(Br)cc2)S1 | CA9 | enzyme activity, inhibitor | – | 10 µM | 83.7%
O=C(Nc1ccccc1)c1ccc2c(c1)OCO2 | MAOB | enzyme activity, inhibitor | – | 1 µM, 20 min | 80%
CC(C)CC(C)N1CCCn2c1nc1c2c(=O)n(C)c(=O)n1C (stereo not shown) | Adora1 | ligand displacement, radioligand | – | 25 µM, cell membranes | 30%
CCOc1ccc(C(=O)Nc2ccc([N+](=O)[O-])cc2Cl)cc1OCC | MAOB | enzyme activity, inhibitor | – | 1 µM, 20 min | 34%
CC(C)N1CCCn2c1nc1c2c(=O)n(C)c(=O)n1C | Adora1 | ligand displacement, radioligand | – | 25 µM, cell membranes | 38%
